Several values for one entry are separate records, joined by “and”; a condition that tells them apart may be missing. Equal values may be shown once. Read-outs that look alike come from different tables or passages of the source.
Assays:
[1] = Monkey mass balance and urine metabolite profile; type: in vivo, Macaca fascicularis monkeys; conditions: 30 mg/kg, urine 0–24 hours
[2] = Rat plasma PK and plasma metabolite profile after oral [14C]-levomilnacipran; type: in vivo, Sprague Dawley rats
Procedure, shortened: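 Male Sprague Dawley rats were gavaged with 50 mg/kg [14C]-test compound. Aortic blood was drawn under isoflurane into lithium heparin, three rats per time, from 0.25 to 72 h (second study: 1–10 h). Plasma radioactivity was counted by liquid scintillation. Parent and N-desethyl metabolite were measured by LC–MS/MS (1–500 ng/mL), and conjugates after β-glucuronidase/sulfatase deconjugation. Cmax and AUC came from non-compartmental analysis.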

[3] = Human mass balance and urine metabolite profile; type: in vivo, human (healthy men); conditions: 60 mg, urine 0–120 hours
Procedure, shortened: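 Open-label single-centre study in healthy young men. Each took one oral 5 mL solution of 60 mg [14C]-test compound (3.7 MBq), about 30 min after starting breakfast. Urine was collected in intervals to 120 h and feces in 24-h intervals to 120 h. Radioactivity was read by liquid scintillation and reported as % of dose. Urinary analytes were measured by LC–MS/MS (1–5,000 ng/mL) before and after β-glucuronidase/sulfatase deconjugation (15 h, 37°C).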

[4] = type: in vivo, human (healthy men); conditions: human
[5] = Rat mass balance and urine metabolite profile; type: in vivo, Sprague Dawley rats; conditions: rat (Sprague Dawley), 50 mg/kg, urine 0–24 hours
Procedure, shortened: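 Sprague Dawley rats received 50 mg/kg [14C]-test compound by gavage in ultrapure water. Urine, feces and cage wash were collected from 3 males and 3 females pre-dose and at 0–8, 8–24, 24–48 and 48–72 h. A second study collected urine from 3 males to 24 h. Radioactivity was counted by liquid scintillation as % of dose. Urinary analytes were measured by LC–MS/MS (50–24,750 ng/mL), with and without deconjugation (15 h, 37°C).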

[6] = tested on: plasma proteins; conditions: cited from earlier work
[7] = cited from earlier work; for half-life (T1/2): humans
[8] = Sprague Dawley, rat, plasma, po, 50 mg/kg

CCN(CC)C(=O)[C@@]1(c2ccccc2)C[C@H]1CN [Levomilnacipran, levomilnacipran]
Mean urinary excretion of compound [1]: 35.5 % of administered dose
AUC(0-inf) [2, 8]: 16600 ng·h/mL
AUC(0-t) [2, 8]: 16600 ng·h/mL
Cmax [2, 8]: 8060 ng/mL
Tmax [2, 8]: 0.5 h
Share of circulating total radioactivity ([2]; male rats, 50 mg/kg oral): about 60%
Mean urinary excretion of compound [3]: 58.4 % of administered dose
Mean urinary excretion of compound ([3]; listed as levomilnacipran): 58.4 % of administered dose and 58 % of administered dose
Contribution to total radioactivity plasma exposure (area under the curve) ([4]; 60 mg oral): 45.1%
Contribution to total plasma radioactivity at peak plasma levels ([4]; from average peak plasma concentrations): 61.0%
Share of total plasma radioactivity ([4]; within 12 hours of dosing): 52.9%
AUC(0-inf) ([4]; male, plasma, po, 60 mg): 2090 ng·h/mL
AUC(0-t) ([4]; male, plasma, po, 60 mg): 2060 ng·h/mL
Cmax ([4]; male, plasma, po, 60 mg): 179 ng/mL
Tmax ([4]; male, plasma, po, 60 mg): 2.75 h
half-life ([4]; male, plasma, po, 60 mg): 10.4 h
Mean urinary excretion of compound [5]: 40.2 % of administered dose

CCN(CC)C(=O)C1(c2ccccc2)CC1CN (stereo not drawn) [milnacipran]
plasma protein binding [6]: 13%
half-life (T1/2) [7]: 8 h

CN(C)CC(c1ccc(O)cc1)C1(O)CCCCC1 (stereo not drawn) [desvenlafaxine]
plasma protein binding [6]: 30%
Urinary excretion as unchanged (parent) drug [7]: 45%
half-life (T1/2) [7]: 11 h

CNCC[C@H](Oc1cccc2ccccc12)c1cccs1 [duloxetine]
plasma protein binding [6]: greater than 90%
Urinary excretion as unchanged (parent) drug [7]: less than 1%
half-life (T1/2) [7]: 12 h

COc1ccc(C(CN(C)C)C2(O)CCCCC2)cc1 (stereo not drawn) [venlafaxine]
plasma protein binding [6]: 27%
half-life (T1/2) [7]: 5 h

— paper PMC4484650 (Drug Design, Development and Therapy, 2015)
